The values below come from ChEMBL document CHEMBL4351026, “Antifungal activity, mode of action variability, and subcellular distribution of coumarin-based antifungal azoles” (Eur J Med Chem, 2019).

Data set [1] is described as follows: Cytotoxicity against human HEK293T cells assessed as reduction in cell viability at 5 to 50 uM incubated for 24 hrs by XTT assay relative to control. Type of data set: cell-based, HEK-293T. To be noted: HEK293T cells, read-out: INH. An outline of the steps: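 HEK-293T cells were grown in DMEM with 10% FBS, 1% NEAA, 1% pyruvate and pen-strep-nystatin at 37 °C and 5% CO2. 7000 cells/well were seeded on poly-D-lysine-coated wells. After 24 h the medium was renewed and compounds were added at 5–50 µM from 1 mM stocks in 10% DMSO/0.3% Tween/PBS. After 24 h, XTT was added for 2 h at 37 °C, with absorbance read at 475 nm (reference 660 nm).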

In data set [2] the test system is Meyerozyma guilliermondii. Briefly: Antifungal activity against Candida guilliermondii T-47 assessed as reduction in fungal cell growth incubated for 24 hrs by MTT based broth double dilution method. Type of data set: functional. To be noted: T-47, 24 h. An outline of the steps: (§1)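 Broth double-dilution in Casitone broth. Starter cultures were grown 24 or 48 h at 37 °C, 5% CO₂, diluted 1:100, and added to serial two-fold dilutions at 64 to 0.007 µg/mL. Final inoculum was 5 x 10^4 to 5 x 10^5 CFU/mL; DMSO was 0.0012–1.3%. Plates were incubated at 37 °C, 5% CO₂, then MTT was added for 2 h. MIC followed CLSI M27-A3. Triplicates, two independent experiments.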

The test system of data set [3] is Candida albicans. Briefly: Antifungal activity against Candida albicans P-87 assessed as reduction in fungal cell growth incubated for 24 hrs by MTT based broth double dilution method. Type of data set: functional. To be noted: P-87, 24 h. An outline of the steps: as §1
In the next data set the target is Cytochrome P450 3A4 (Homo sapiens, UniProt P08684). Nature of the data set: Inhibition of recombinant human CYP3A4 using Luciferin-PPXE as substrate preincubated for 10 mins followed by NADPH addition measured after 15 mins by luminometric method. Type of data set: ADME. Summed up:
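P450-Glo luminescent assay, Luciferin-PPXE substrate. Compound was mixed with membranes containing recombinant human CYP3A4; controls were vehicle with membranes lacking CYP3A4. After 10 min preincubation at 37 °C, NADPH regeneration reagent was added and the mixture kept 15 min at 37 °C. Luciferin detection reagent stopped the reaction; after 20 min at room temperature, luminescence was read. Duplicates.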

Data set [4] deals with Nakaseomyces glabratus. Briefly: Antifungal activity against Candida glabrata 192 assessed as reduction in fungal cell growth incubated for 24 hrs by MTT based broth double dilution method. Type of data set: functional. To be noted: Nakaseomyces glabratus, 192, 24 h. An outline of the steps:
as §1

Another data set concerns HepG2. Nature of the data set: Cytotoxicity against human HepG2 cells assessed as reduction in cell viability at 5 to 50 uM incubated for 24 hrs by XTT assay. Type of data set: cell-based. To be noted: hepg2, 24 h. Summed up:
(§2)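 HEK-293T were grown in DMEM with 10% FBS; HepG2 in RPMI with 15% FBS; both at 37 °C, 5% CO₂. Cells (4000 HepG2 or 7000 HEK-293T per well) were seeded on poly-D-lysine wells. After 24 h the medium was renewed and compounds added at 5–50 µM from 1 mM stocks in 10% DMSO/0.3% Tween/PBS. After 24 h more, XTT was added for 2 h at 37 °C; absorbance was read at 475 nm against 660 nm reference.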

The subject of data set [5] is Nakaseomyces glabratus. Briefly: Antifungal activity against Candida glabrata 192 assessed as reduction in fungal cell growth incubated for 48 hrs by MTT based broth double dilution method. Type of data set: functional. To be noted: Nakaseomyces glabratus, 192, 48 h. An outline of the steps: as §1
The subject of data set [6] is Candida parapsilosis. Nature of the data set: Antifungal activity against Candida parapsilosis ATCC 22019 assessed as reduction in fungal cell growth incubated for 24 hrs by MTT based broth double dilution method. To be noted: Lodderomyces parapsilosis, ATCC 22019, 24 h. Type of data set: functional. An outline of the steps: as §1
Data set [7] can be described thus: Cytotoxicity against human HepG2 cells assessed as reduction in cell viability at 5 to 50 uM incubated for 24 hrs by XTT assay relative to control. Type of data set: cell-based. To be noted: read-out: INH. Summed up: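 HepG2 cells were maintained in RPMI with 15% FBS, 1% NEAA, 1% pyruvate and pen-strep-nystatin at 37 °C and 5% CO2. 4000 cells/well were plated on poly-D-lysine coating and given fresh medium after 24 h. Compounds were dosed at 5–50 µM from 1 mM stocks in 10% DMSO/0.3% Tween/PBS and incubated 24 h. Viability was read by XTT (2 h, 37 °C) at 475 nm against 660 nm.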

In data set [8] the test system is Candida albicans. Nature of the data set: Antifungal activity against Candida albicans ATCC 90028 assessed as reduction in fungal cell growth incubated for 24 hrs by MTT based broth double dilution method. Type of data set: functional. To be noted: ATCC 90028, 24 h. Summed up:
as §1

For data set [9], the system named is Candida parapsilosis. Nature of the data set: Antifungal activity against Candida parapsilosis ATCC 90018 assessed as reduction in fungal cell growth incubated for 24 hrs by MTT based broth double dilution method. Type of data set: functional. To be noted: Lodderomyces parapsilosis, ATCC 90018, 24 h. Summed up:
as §1

Data set [10] concerns Candida albicans. Nature of the data set: Antifungal activity against Candida albicans ATCC 90028 assessed as reduction in fungal cell growth incubated for 48 hrs by MTT based broth double dilution method. Type of data set: functional. To be noted: ATCC 90028, 48 h. Summed up:
as §1

Data set [11] relates to Nakaseomyces glabratus. Briefly: Antifungal activity against Candida glabrata ATCC 66032 assessed as reduction in fungal cell growth incubated for 24 hrs by MTT based broth double dilution method. Particulars: ATCC 66032, 24 h. Type of data set: functional. An outline of the steps:
as §1

Another data set deals with HEK-293T. Nature of the data set: Cytotoxicity against human HEK293T cells assessed as reduction in cell viability at 5 to 50 uM incubated for 24 hrs by XTT assay. Type of data set: cell-based. Summed up: as §2
The test system of data set [12] is Candida albicans. Nature of the data set: Antifungal activity against Candida albicans SN152 assessed as reduction in fungal cell growth incubated for 24 hrs by MTT based broth double dilution method. Type of data set: functional. Particulars: SN152, 24 h. Summed up: as §1
A further data set has as its system Candida dubliniensis. Nature of the data set: Antifungal activity against Candida dubliniensis T-99 assessed as reduction in fungal cell growth incubated for 24 hrs by MTT based broth double dilution method. Type of data set: functional. Particulars: T-99, 24 h. Summed up:
as §1

Data set [13] deals with Nakaseomyces glabratus. Briefly: Antifungal activity against Candida glabrata ATCC 2001 assessed as reduction in fungal cell growth incubated for 24 hrs by MTT based broth double dilution method. Type of data set: functional. To be noted: ATCC 2001, 24 h. Summed up: as §1
Data set [14] deals with Candida albicans. Nature of the data set: Antifungal activity against Candida albicans SN152 assessed as reduction in fungal cell growth incubated for 48 hrs by MTT based broth double dilution method. Type of data set: functional. To be noted: SN152, 48 h. Summed up: as §1
The subject of data set [15] is Nakaseomyces glabratus. Briefly: Antifungal activity against Candida glabrata ATCC 66032 assessed as reduction in fungal cell growth incubated for 48 hrs by MTT based broth double dilution method. Type of data set: functional. Particulars: ATCC 66032, 48 h. An outline of the steps: as §1
The test system of data set [16] is Candida albicans. Nature of the data set: Antifungal activity against ERG11/ERG3 knocked out Candida albicans SN152 assessed as zone of inhibition at 25 ug […] by disk diffusion method. Type of data set: functional, organism-based.
Data set [17] is described as follows: Drug distribution in Candida albicans SN152 assessed as subcellular compound distribution at 10 uM incubated for 60 mins by fluorescent imaging analysis. Type of data set: ADME. Particulars: 1 h. An outline of the steps: (§3)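 Yeast were grown overnight at 30 °C in YPD liquid, diluted 1:10, and grown 2 h at 30 °C to log phase. Fluorescent azole was added at 10 µM final and incubated 60 min in the dark. Cells were washed once in PBS and imaged on slides in bright field and fluorescence (ex 427 nm, em 510 nm).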

Data set [18] relates to Candida albicans. Nature of the data set: Antifungal activity against Candida albicans SN152 assessed as zone inhibition at 25 ug incubated for 24 hrs by disk diffusion method. Type of data set: functional, organism-based. An outline of the steps:
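Strains were streaked on YPD agar and grown at 30 °C: 24 h for parental SN152, 48 h for the erg11ΔΔ erg3ΔΔ mutant. Colonies were suspended in PBS and adjusted to OD 0.02 (SN152) or 0.03 (mutant), then spread on Casitone plates. A 6-mm disk loaded with 25 µg compound was placed centrally. Plates were incubated at 30 °C and photographed after 24 h.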

Data set [19] can be described thus: Drug distribution in Candida glabrata 2001 assessed as subcellular compound distribution at 10 uM incubated for 60 mins by fluorescent imaging analysis. Type of data set: ADME. To be noted: nakaseomyces glabratus, 1 h. Summed up: as §3

In brackets after ≈: the same amount, converted by molar mass. Activity calls are given as the source filed them. The calls are words filed in the database; no cut-off is given here. Some results are limits rather than exact numbers.

Cytochrome P450 3A4, sequence (P08684 whole entry): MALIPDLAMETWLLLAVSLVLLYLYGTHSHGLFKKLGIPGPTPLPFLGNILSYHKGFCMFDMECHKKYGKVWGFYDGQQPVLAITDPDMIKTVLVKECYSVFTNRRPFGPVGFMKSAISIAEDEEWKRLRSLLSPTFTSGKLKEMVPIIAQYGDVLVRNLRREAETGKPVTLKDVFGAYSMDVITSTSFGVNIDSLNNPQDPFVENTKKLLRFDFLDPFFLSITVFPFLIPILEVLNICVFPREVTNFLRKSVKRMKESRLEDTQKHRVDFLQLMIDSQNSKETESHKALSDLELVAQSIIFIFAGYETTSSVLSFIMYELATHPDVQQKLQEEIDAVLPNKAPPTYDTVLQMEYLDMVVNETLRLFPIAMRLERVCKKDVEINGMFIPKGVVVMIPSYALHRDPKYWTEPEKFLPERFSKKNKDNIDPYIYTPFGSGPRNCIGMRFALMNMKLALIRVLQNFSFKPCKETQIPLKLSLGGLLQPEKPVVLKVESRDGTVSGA

For the molecule `CCC(CC)Oc1ccc2cc(C(=O)NCC(O)(Cn3cncn3)c3ccc(Cl)cc3Cl)c(=O)oc2c1` (racemic), the cytotoxicity at 24 h, up to 50 µM in data set [1] and in data set [7] was below 40% each time. Further, the MIC in [2] is 0.5 µg/mL (≈ 0.917 µM); with Candida albicans [3], 0.03 µg/mL (≈ 0.055 µM); in the data set with Nakaseomyces glabratus [4], 2 µg/mL (≈ 3.67 µM); with Nakaseomyces glabratus [5], above 64 µg/mL; in the data set on Candida parapsilosis [6], 0.5 µg/mL (≈ 0.917 µM); with Candida albicans [8] it was 0.06 µg/mL (≈ 0.11 µM). The MIC is 0.25 µg/mL (≈ 0.458 µM) with Candida parapsilosis [9]; 0.06 µg/mL (≈ 0.11 µM) with Candida albicans [10]; above 64 µg/mL in the data set with Nakaseomyces glabratus [11]; 0.06 µg/mL (≈ 0.11 µM) with Candida albicans [12]; 0.5 µg/mL (≈ 0.917 µM) with Candida dubliniensis; above 64 µg/mL in the data set with Nakaseomyces glabratus [13]. Also, the figures for the MIC in the data set on Candida albicans [14] and with Nakaseomyces glabratus [15] were 0.06 µg/mL (≈ 0.11 µM) and above 64 µg/mL, respectively. Moreover, the IC50 at Cytochrome P450 3A4 is at least 2.5 µM. The Activity entry in the data set on HepG2 and in the data set on HEK-293T was “Non-Toxic” in each case.
As to `CCC(CC)Oc1ccc2cc(C(=O)NCC(O)(Cn3ccnc3)c3ccc(Cl)cc3Cl)c(=O)oc2c1` (racemic), the cytotoxicity at 24 h, up to 50 µM in data set [1] and in data set [7] was below 40% in each case. In addition, the minimum inhibitory concentration (MIC) in [2] was 0.25 µg/mL (≈ 0.459 µM); in the data set with Candida albicans [3], 0.06 µg/mL (≈ 0.11 µM); with Nakaseomyces glabratus [4] it was 0.5 µg/mL (≈ 0.918 µM); in the data set on Nakaseomyces glabratus [5], 1 µg/mL (≈ 1.84 µM); in the data set on Candida parapsilosis [6] it was 0.5 µg/mL (≈ 0.918 µM); in the data set with Candida albicans [8], 0.03 µg/mL (≈ 0.0551 µM). In addition, the MIC in the data set on Candida parapsilosis [9] is 0.125 µg/mL (≈ 0.23 µM); in the data set on Candida albicans [10] it was 0.06 µg/mL (≈ 0.11 µM); in the data set on Nakaseomyces glabratus [11], 2 µg/mL (≈ 3.67 µM); in the data set on Candida albicans [12], 0.06 µg/mL (≈ 0.11 µM); in the data set with Candida dubliniensis, 0.25 µg/mL (≈ 0.459 µM); in the data set on Nakaseomyces glabratus [13], 2 µg/mL (≈ 3.67 µM). The MIC is 0.06 µg/mL (≈ 0.11 µM) with Candida albicans [14] and above 64 µg/mL in the data set on Nakaseomyces glabratus [15]. The IC50 on Cytochrome P450 3A4 stood at 0.251 µM. Further, the Activity result with HepG2 and in the data set with HEK-293T was “Non-Toxic” each time.
Take `CCN(CC)c1ccc2cc(C(=O)NCC(O)(Cn3cncn3)c3ccc(F)cc3F)c(=O)oc2c1` (racemic): the “inhibition zone (IZ)” value in the data set on Candida albicans [16] is “inactive”. For the same molecule, the MIC in data set [2] was 1 µg/mL (≈ 2.01 µM); in the data set with Candida albicans [3] it was 0.06 µg/mL (≈ 0.121 µM); in the data set on Nakaseomyces glabratus [4], 8 µg/mL (≈ 16.1 µM); with Nakaseomyces glabratus [5] it was above 64 µg/mL; in the data set with Candida parapsilosis [6] it was 1 µg/mL (≈ 2.01 µM); in the data set on Candida albicans [8], 0.06 µg/mL (≈ 0.121 µM). Moreover, the MIC in the data set on Candida parapsilosis [9] was 0.125 µg/mL (≈ 0.251 µM); in the data set with Candida albicans [10], 0.125 µg/mL (≈ 0.251 µM); with Nakaseomyces glabratus [11] it was 4 µg/mL (≈ 8.04 µM); in the data set on Candida albicans [12], 0.03 µg/mL (≈ 0.0603 µM); with Candida dubliniensis it was 1 µg/mL (≈ 2.01 µM); in the data set with Nakaseomyces glabratus [13] it was 16 µg/mL (≈ 32.2 µM). Also, the MIC with Candida albicans [14] is 0.125 µg/mL (≈ 0.251 µM); in the data set with Nakaseomyces glabratus [15] it was above 64 µg/mL. Also, the IC50 at Cytochrome P450 3A4 was determined as 1.02 µM. Besides, the Drug uptake result in data set [17] and in data set [19] was “Active” in each case. Further, in the data set with Candida albicans [18], the “inhibition zone (IZ)” value was “Active”.
